Assay outcomes deposited in PubChem BioAssay by several laboratories.
MC4R ag barr = human MC4R agonism via beta-arrestin; P32245; U2OS MC4R beta-arrestin complementation, luminescence; percent of melanotan II response, DMSO zero; activation, % at 8.9 µM; 360,000 tested, 0.98% active; AID 540308;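 active = activation above a per-plate cutoff, the mean activation of sample wells on that plate plus 3 SD, cut at about 8% in these data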
Target sequence (P32245 whole entry, looked up): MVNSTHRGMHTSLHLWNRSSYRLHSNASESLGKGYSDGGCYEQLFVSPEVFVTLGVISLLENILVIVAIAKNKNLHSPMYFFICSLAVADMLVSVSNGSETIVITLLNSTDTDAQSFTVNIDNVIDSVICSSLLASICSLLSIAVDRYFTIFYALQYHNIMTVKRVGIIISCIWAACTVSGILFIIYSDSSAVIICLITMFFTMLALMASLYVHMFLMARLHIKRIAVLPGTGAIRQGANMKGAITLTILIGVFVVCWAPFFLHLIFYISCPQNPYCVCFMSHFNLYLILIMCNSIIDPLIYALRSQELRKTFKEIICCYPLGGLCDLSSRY
Granule exo inh = lytic granule exocytosis inhibition. TALL-104 LAMP-1 surface exposure, flow cytometry; cells stimulated with thapsigargin and PMA. 360,000 tested, 0.66% active. inhibition, % at 10 µM;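 active = inhibition above about 55%, limit read from the data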
TbMetRS inhib = blocks T. brucei methionyl-tRNA synthetase activity; purified T. brucei MetRS, ATP depletion, Kinase-Glo luminescence; inhibition, % at 11.9 µM; 360,000 tested, 0.4% active; AID 624268;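 active = inhibition above a per-plate cutoff of the control wells' mean inhibition plus 3 SD, cut at about 5.5% in these data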
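Material: parasite MetRS enzyme / Replication: singlicate, one well per compound / Signal: luminescence of leftover ATP / Schedule: 2 h aminoacylation at 25 °C after 15 min preincubation / Medium: HEPES-MgCl2-KCl buffer plus DTT, spermine, BSA, pyrophosphatase / Doses: 11.9 µM single point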
ABCB6 inh 2 = human ABCB6 transporter inhibition; K562-ABCB6 porphyrin accumulation, flow cytometry, 1 h; stronger effect = lower value; 360,000 tested, 0.19% active; fluorescence ratio to DMSO, % at 10 µM;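 active = fluorescence ratio to DMSO below 75%, the collection mean minus 3 SD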;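 note: signal is porphyrin accumulated inside mitochondria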
hiPSC survival = hiPSC single-cell survival enhancement | survival enhancement, % at 20 µM | ATPlite luminescence; 100% = ROCK inhibitor wells, 0% = DMSO | AID 602274 | 360,000 tested, 0.044% active; in the data active = survival enhancement above about 18%;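 note: cells exposed to compounds for 16 hours before the ATP read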
MC4R antagonist = human MC4R antagonism in cAMP assay; P32245; MC4R-expressing cells, MTII-stimulated cAMP, LANCE TR-FRET; inhibition, % at 6.5 µM; 360,000 tested, 0.48% active; AID 540295;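 active = inhibition above its plate's cutoff, the mean of tested wells on that plate plus 3 SD, cut at about 29% in these data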
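material = U2OS cells stably expressing human melanocortin 4 receptor (MC4R) | also added = Melanotan II challenge | dosing = single nominal compound dose of 6.5 µM | detection = TR-FRET with Eu-cAMP and labeled anti-cAMP, 671 nm | replication = singlicate | timing = compound 30 min, challenge 1 h, detection 1 h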
Exocytosis CP01 = lytic granule exocytosis inhibition; shares compounds with Granule exo inh; TALL-104 cells, LAMP-1 externalization, flow cytometry; stimulated with PMA plus thapsigargin; inhibition, % at 10 µM; 1,500 tested, 11% active; AID 651954; in the data active = inhibition above about 60%
Numbers stand for hits; – = inactive; · = no result given; ! = not active in a repeat. Most compounds without a hit are left out; they make up all but 2.6% or so of the library.

SMILES | MC4R ag barr | Granule exo inh | TbMetRS inhib | ABCB6 inh 2 | hiPSC survival | MC4R antagonist | Exocytosis CP01
CC(=O)Nc1cc(-c2cccc(C(=O)NCCO)c2)cn2c(-c3cccc(C(F)(F)F)c3)cnc12 | – | – | – | – | – | – | ·
O=C(COC(=O)c1c(F)cccc1F)NCCNC(=O)COC(=O)c1c(F)cccc1F | – | – | – | – | – | – | ·
Cc1noc(C)c1S(=O)(=O)N(CC(=O)NC1CCC(C)CC1)c1ccc(C(C)C)cc1 (centres undefined) | – | 72 | – | – | – | – | –
O=C(NCc1cccc(Cl)c1)c1cccc2c(-c3cccnc3)coc12 | – | – | – | – | – | – | ·
Cc1ccc(N(C)S(=O)(=O)c2cc(-c3cnc(C4CC4)o3)ccc2C)cc1 | – | 97 | – | – | – | – | –
COc1ccc(C2CC(=O)Oc3c(C(CCN4CCCC(C)C4)c4ccc(N(C)C)cc4)c(OC)cc(OC)c32)cc1 (centres undefined) | – | 72 | – | – | – | – | –
COc1ccc(-n2ccnc2CN2CCCC(CO)(Cc3cccc(OC)c3)C2)cc1 (centres undefined) | – | 60 | – | – | – | – | –
O=C(Cc1ccccc1)NCC(=O)OCC(=O)c1ccc(F)cc1 | – | – | – | – | – | – | ·
Cn1c(=O)c2c(ncn2CC(=O)OCc2ccccc2)n(C)c1=O | – | – | – | – | – | – | ·
Cc1nc2ccccc2n1CCOc1ccccc1 | – | – | – | – | – | – | ·
O=C(NCCc1ccc(Cl)cc1)C1CCN(S(=O)(=O)c2ccc(Br)s2)CC1 | – | 65 | – | – | – | – | –
Cn1c(N)c(C(=O)COc2ccc(C#N)cc2)c(=O)n(C)c1=O | – | – | – | – | – | – | ·
COc1ccc(CN2CCN(CCCCOc3ccc(Cl)cc3)CC2)c(OC)c1OC | – | 76 | – | – | – | – | –
COCCn1c(SC(C)C(=O)NCC2CCCO2)nc2sc3c(c2c1=O)CCC3 (centres undefined) | – | 59.4 | – | – | – | – | –
Cc1cccc2c1-c1sc(C(=O)NCCCN3CCC(C)CC3)cc1CO2 | – | 79 | – | – | – | – | –
CCCn1nc2cc(C(=O)NCCCCc3ccccc3)ccc2c1OCC | – | 87 | – | – | – | – | –
O=C(Nc1ccc(N2CCN(c3ncccc3C(F)(F)F)CC2)nc1)c1cccs1 | 9.6 | 75 | – | – | – | – | –
CCOc1ccc2nc(SC3CC(=O)N(c4ccc(OC)cc4OC)C3=O)sc2c1 (centres undefined) | – | 62 | – | – | – | – | –
CCOc1ccc(Br)cc1S(=O)(=O)Nc1cccc(S(=O)(=O)N2CCOCC2)c1 | – | 97 | – | – | – | – | –
COc1cc(C(C)=O)ccc1OCCCN1CCC(Cc2ccccc2)CC1 | – | 64 | – | – | – | – | –
N#Cc1nc(COc2ccc(Cl)cc2Cl)oc1N1CCN(c2ccccc2)CC1 | – | – | – | – | – | – | ·
Cc1cc(C)cc(NC(=O)c2cccc3c2C(=O)N(C2CCCCC2)C3)c1 | – | – | – | – | – | – | ·
CC1(C(=O)NCCC(F)(F)F)Cc2c(-c3cccc(C(N)=O)c3)ccnc2O1 (centres undefined) | – | – | – | – | – | – | ·
O=S(=O)(Nc1cc(S(=O)(=O)N2CCOCC2)ccc1NCC1CCCO1)c1ccccc1F (centres undefined) | – | – | – | – | – | – | ·
Cc1ccnc(Nc2nc(-c3ccc(O)c(O)c3)cs2)c1 | – | 72 | – | – | – | – | –
SMILES | MC4R ag barr | Granule exo inh | TbMetRS inhib | ABCB6 inh 2 | hiPSC survival | MC4R antagonist | Exocytosis CP01
Nc1c(Cl)cc(-c2csc(NC(CO)c3nc4ccccc4n3CCOCCO)n2)cc1Cl (centres undefined) | – | 70 | – | – | – | – | –
CCOc1ccc(N(CC(=O)NCc2ccc(Cl)cc2)S(=O)(=O)c2ccccc2)cc1 | – | 77 | – | – | – | – | –
NNC(=O)c1csc(-c2ccc(C(F)(F)F)cc2Cl)n1 | – | – | – | – | – | – | ·
O=C(CN1C(=O)c2ccccc2S1(=O)=O)NCc1c(F)cccc1F | – | – | – | – | – | – | ·
CCn1c(SCC(=O)Nc2nccs2)nnc1-c1cc2cccc(OC)c2o1 | – | – | – | – | – | – | ·
CCCCOC(=O)Cn1c(=O)n(CC(=O)OCCCC)c2ccccc21 | – | – | – | – | – | – | ·
CSC[C@H]1CN(Cc2ccccc2)C(=O)[C@@H]1CC(=O)Nc1ccccc1 | – | – | – | – | – | – | ·
O=C(COC(=O)c1ccccc1Nc1ccccc1)c1ccccc1 | – | – | – | – | – | – | ·
COc1cc(OC)cc(C(=O)NCC2CCCN(Cc3ccc(SC)cc3)C2)c1 (centres undefined) | – | – | – | – | – | – | ·
COc1cc(C)ccc1OCc1cc(C(=O)NC(c2ccccn2)C(F)(F)F)no1 (centres undefined) | – | – | – | – | – | – | ·
COc1nc(N)nc2c1ncn2C1OC(CO)CC1O (centres undefined) | – | – | – | – | – | – | ·
O=C(Nc1nc2ccccc2n1CCN1CCOCC1)c1ccc(COc2ccccc2Br)o1 | – | 70 | – | – | – | – | 80
Nc1c(C(=O)NCc2ccc(F)cc2)c2nc3ccccc3nc2n1CCCN1CCOCC1 | – | 61.8 | – | – | – | – | 90.5
CCOC(=O)N1CCN(CC(O)COc2ccccc2C(C)C)CC1 (centres undefined) | – | – | – | – | – | – | ·
O=C(NCc1ccccc1Br)c1cccs1 | – | – | – | – | – | – | ·
O=S(=O)(Nc1ccc2ccccc2c1)c1ccccc1 | – | – | – | – | – | – | ·
CCOc1ccc(S(=O)(=O)NCCC(=O)NCCCSc2ccccc2)cc1 | – | – | – | – | – | – | ·
CCc1nnc(NC(=O)CSc2nc3c(cc2C#N)CCC3)s1 | – | – | – | – | – | – | ·
CCOC(=O)c1c(NC(=O)C(NCCN(C)C)c2ccccc2)sc2c1CCCC2 (centres undefined) | – | 70 | – | – | – | – | –
C=CCSc1nc2c(C(=O)OCC)nnn2c2ccccc12 | – | 81 | – | – | – | – | –
CCN(CC)CCn1c(=N)n(CC(=O)c2ccc(Br)s2)c2ccccc21 | – | 79 | – | – | – | – | –
CCOC(=O)c1[nH]c(C)c(CN(C(C)=O)c2ccc(OCC)cc2)c1C | – | – | – | – | – | – | ·
COc1ccc(Cn2nnnc2C(C(C)C)N(Cc2ccco2)Cc2cccs2)cc1 (centres undefined) | – | 57 | – | – | – | – | –
